From ChEMBL document CHEMBL1255379, “Evaluation of Etest method for determining isavuconazole MICs against Cryptococcus gattii and Cryptococcus neoformans” (2008)
In brackets after ≈: the same amount, converted by molar mass.

Columns and labels:
[1] = tested on: Cryptococcus gattii species complex; test: Antimicrobial activity against Cryptococcus gattii by broth microdilution method; format: functional, Cryptococcus bacillisporus
Outline: (§1)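 CLSI M27-A2 broth microdilution in RPMI 1640 with L-glutamine, no bicarbonate, MOPS-buffered to pH 7.0. Isavuconazole stock in DMSO; final concentrations 0.015 to 8 μg/ml. Inoculum 0.5 × 10³ to 2.5 × 10³ cells/ml from subcultured isolates. Incubated at 35°C. MIC read at 48 and 72 h as 50% reduction in turbidity versus drug-free control. Candida krusei ATCC 6258 and C. parapsilosis ATCC 22019 served as quality controls.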

[2] = tested on: Cryptococcus gattii species complex; test: Antimicrobial activity against Cryptococcus gattii by Etest method; format: functional, Cryptococcus bacillisporus
Outline: (§2)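 Isolates (clinical and environmental), maintained in sterile water or glycerol broth, subcultured at least twice on Sabouraud dextrose agar. Suspension adjusted to 0.5 McFarland and swabbed onto RPMI agar plates with 2% glucose; isavuconazole Etest strips applied. Incubated at 35°C, read at 48 and 72 h. MIC taken where prominent growth reduction meets the strip, raised to the next twofold level.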

Cryptococcus neoformans [3] = test: Antimicrobial activity against Cryptococcus neoformans by Etest method; format: functional; outline: as §2
Cryptococcus neoformans [4] = test: Antimicrobial activity against Cryptococcus neoformans by broth microdilution method; format: functional; outline: as §1

Q: `C[C@@H](c1nc(-c2ccc(C#N)cc2)cs1)[C@](O)(Cn1cncn1)c1cc(F)ccc1F` [ISAVUCONAZOLE] was tested. Which MIC [1] did it give?
A: Its MIC is at most 0.015 µg/mL.

Q: What about the MIC50 [1] of the same compound?
A: The MIC50 was 0.03 µg/mL (≈ 0.0686 µM).

Q: And the MIC90 [1]?
A: Its MIC90 is 0.06 µg/mL (≈ 0.137 µM).

Q: What about the MIC [2] of the same compound?
A: Its MIC is 0.003 µg/mL (≈ 0.00686 µM).

Q: And the MIC50 [2]?
A: Its MIC50 is 0.032 µg/mL (≈ 0.0731 µM).

Q: And the MIC90 [2]?
A: The MIC90 was 0.125 µg/mL (≈ 0.286 µM).

Q: And the MIC (Cryptococcus neoformans [3])?
A: The MIC was 0.002 µg/mL (≈ 0.00457 µM).

Q: What about the MIC50 (Cryptococcus neoformans [3]) of the same compound?
A: Its MIC50 is 0.023 µg/mL (≈ 0.0526 µM).

Q: What about the MIC90 (Cryptococcus neoformans [3]) of the same compound?
A: Its MIC90 is 0.047 µg/mL (≈ 0.107 µM).

Q: What about the MIC (Cryptococcus neoformans [4]) of the same compound?
A: The MIC was at most 0.015 µg/mL.

Q: What about the MIC50 (Cryptococcus neoformans [4]) of the same compound?
A: Its MIC50 is at most 0.015 µg/mL.

Q: And the MIC90 (Cryptococcus neoformans [4])?
A: The MIC90 was 0.06 µg/mL (≈ 0.137 µM).
